ChEMBL document CHEMBL3525971 (Drug Metab Dispos, 2011)

Key:
Sus scrofa [1] = assay: Absorption rate constant in castrated pig plasma withdrawn from portal vein at 0.8 mg/kg administered as intrajejunal dose 20 mins after ketoconazole administration by UPLC-tandem mass spectrometry; type: ADME, organism-based; set-up: dose 0.8 mg/kg; conditions: in vivo, other
[2] = Cmax in castrated pig plasma withdrawn from hepatic vein at 0.8 mg/kg administered as intrajejunal dose by UPLC-tandem mass spectrometry; type: ADME, organism-based, Sus scrofa; set-up: dose 0.8 mg/kg; conditions: male
Summary of the method: (§1)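 Where ketoconazole was co-dosed, it was given at 10 mg/kg at the same jejunal site 20 min before. Plasma protein-precipitated with acetonitrile and analysed by UPLC-MS/MS (finasteride-d9). AUC0-6h, Cmax and t1/2 (ln2/λz) were derived by non- or compartmental analysis.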

[3] = Total plasma clearance in human; type: ADME, organism-based
[4] = Terminal half life in castrated pig plasma withdrawn from portal vein at 0.8 mg/kg administered as intrajejunal dose by UPLC-tandem mass spectrometry; type: ADME, organism-based, Sus scrofa; set-up: dose 0.8 mg/kg; conditions: male, read-out: beta t1/2 (converted)
Summary of the method: (§2)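 Portal, hepatic and femoral vein plasma sampled over 6 h and assayed by UPLC-MS/MS. Tmax read directly from the profiles. Terminal t1/2 calculated as ln2/λz by non- or compartmental analysis; values below LLOQ after Cmax excluded.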

[5] = Biliary excretion in castrated pig assessed as fraction of the dose excreted at 0.8 mg/kg administered as intrajejunal dose 20 mins after ketoconazole administration measured during 6 hrs sampling by UPLC-tandem mass spectrometry; type: ADME, organism-based, Sus scrofa; set-up: dose 0.8 mg/kg; conditions: male, bile, read-out: Drug excretion
Plasma = assay: Drug metabolism in castrated pig plasma withdrawn from portal vein assessed as omega-hydroxy finasteride metabolite formation by UPLC-tandem mass spectrometry; type: ADME, cell-free, Sus scrofa
Summary of the method: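 Plasma sampled 0-6 h from portal, hepatic and femoral veins. Analysed by acetonitrile precipitation with finasteride-d9 internal standard, then UPLC-MS/MS in SRM mode, m/z 389.41 → 271.94 for the ω-hydroxy metabolite.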

[6] = Tmax in castrated pig plasma withdrawn from portal vein at 0.8 mg/kg administered as intrajejunal dose by UPLC-tandem mass spectrometry; type: ADME, organism-based, Sus scrofa; set-up: dose 0.8 mg/kg; conditions: male; summary of the method: as §2
[7] = Tmax in castrated pig plasma withdrawn from hepatic vein at 0.8 mg/kg administered as intrajejunal dose by UPLC-tandem mass spectrometry; type: ADME, organism-based, Sus scrofa; set-up: dose 0.8 mg/kg; conditions: male; summary of the method: as §2
[8] = Cmax in castrated pig bile at 0.8 mg/kg administered as intrajejunal dose 20 mins after ketoconazole administration by UPLC-tandem mass spectrometry; type: ADME, organism-based, Sus scrofa; set-up: dose 0.8 mg/kg; conditions: male
[9] = Ratio of AUC in bile to plasma withdrawn from portal vein in castrated pig at 0.2 mg/kg, iv by UPLC-tandem mass spectrometry; type: ADME, organism-based, Sus scrofa; set-up: dose 0.2 mg/kg, route intravenous; conditions: male, read-out: Ratio AUC
Summary of the method: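 Bile collected 0-6 h and weighed; portal and hepatic vein plasma sampled. Analytes quantified by UPLC-MS/MS (finasteride-d9 internal standard, SRM). Bile AUC divided by plasma AUC for each vein.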

Sus scrofa [10] = assay: Absorption rate constant in castrated pig plasma withdrawn from portal vein at 0.8 mg/kg administered as intrajejunal dose by UPLC-tandem mass spectrometry; type: ADME, organism-based; set-up: dose 0.8 mg/kg; conditions: in vivo, other
[11] = Renal clearance in castrated pig at 0.8 mg/kg, administered as intrajejunal dose 20 mins after ketoconazole administration by UPLC-tandem mass spectrometry; type: ADME, organism-based, Sus scrofa, Kidney; set-up: dose 0.8 mg/kg; conditions: male, in vivo
Summary of the method: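 Urine collected 0-360 min into a closed bag, weighed and frozen at -20°C. […] Doses: iv 0.2 mg/kg bolus via central vein catheter (n=3), or ij 0.8 mg/kg alone or 20 min after ij ketoconazole 10 mg/kg (n=5). Renal clearance derived from the amount excreted in urine over 0-6 h.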

[12] = AUC (0 to 6 hrs) in castrated pig plasma withdrawn from hepatic vein at 0.2 mg/kg, iv by UPLC-tandem mass spectrometry; type: ADME, organism-based, Sus scrofa; set-up: time < 6 hr, dose 0.2 mg/kg, route intravenous; conditions: male; summary of the method: as §1

- ka (Sus scrofa [1]): 29 h⁻¹
- Cmax [2]: 1000 nM
- clearance [3]: 2.33 mL/min/kg
- half-life [4]: 90 min
- dose excreted [5]: 0.18%
- Drug metabolism (Plasma): metabolite_not_detected
- Tmax [6]: 18 min
- Tmax [7]: 30 min
- Cmax [8]: 2000 nM
- Kp [9]: 0.9
- ka (Sus scrofa [10]): 19 h⁻¹
- CL renal at 20 min [11]: 8.64 mL/day/kg
- AUC(0-t) at 6 h [12]: 0.9 µM·h
Compound: CC(C)(C)NC(=O)[C@H]1CC[C@H]2[C@@H]3CC[C@H]4NC(=O)C=C[C@]4(C)[C@H]3CC[C@]12C [FINASTERIDE]
